# Reference: ChEMBL document CHEMBL1649579, “A novel tryptophanyl-tRNA synthetase gene confers high-level resistance to indolmycin” (2009)
# Assays:
# Assay type in all cases: functional
# Streptomyces coelicolor [1] = assay: Antimicrobial activity against Streptomyces coelicolor B725 harboring trpRS2 H48Q mutant ORF after 48 hrs; settings: B725, 48 h
# Outline: (§1)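 Agar MIC in S. coelicolor trpRS1-null strain B725. Each ORF is cloned into pIJ10257 under the constitutive ermE* promoter for equalized expression. Growth is on Difco nutrient agar with indolmycin at the indicated concentrations, 30C, 48 h. MIC is the concentration that inhibits growth.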
# Streptomyces coelicolor [2] = assay: Ratio of MIC for Streptomyces coelicolor B725 harboring trpRS2 H48N mutant ORF to MIC for Streptomyces coelicolor B725
# Outline: (§2)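 Fold increase is the indolmycin MIC of each construct-bearing B725 strain (ermE* promoter) divided by the MIC of the parent trpRS1-null B725. Both MICs come from Difco nutrient agar plates containing indolmycin, read for growth after 2 days at 30C.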
# Streptomyces coelicolor [3] = assay: Antimicrobial activity against wild-type Streptomyces coelicolor after 48 hrs
# Outline: (§3)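 Indolmycin MIC on Difco nutrient agar containing the indicated indolmycin concentrations. Spores are grown at 30C for 48 h. MIC is the lowest indolmycin concentration that prevents growth after 2 days.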
# Streptomyces coelicolor [4] = assay: Ratio of MIC for Streptomyces coelicolor B725 harboring trpRS2 ORF to MIC for Streptomyces coelicolor B725; outline: as §2
# Streptomyces coelicolor [5] = assay: Ratio of MIC for Streptomyces coelicolor B725 harboring trpRS2 C(-17)A/H48Q locus to MIC for Streptomyces coelicolor B725; outline: as §2
# Streptomyces coelicolor [6] = assay: Ratio of MIC for Streptomyces coelicolor B725 harboring trpRS2 H48Q mutant ORF to MIC for Streptomyces coelicolor B725; outline: as §2
# Streptomyces coelicolor [7] = assay: Antimicrobial activity against Streptomyces coelicolor B725 harboring trpRS2 L9F/H48Q mutant ORF after 48 hrs; settings: B725, 48 h; outline: as §1
# Streptomyces coelicolor [8] = assay: Antimicrobial activity against Streptomyces coelicolor B725 harboring trpRS2 G(-13)T/H48Q locus after 48 hrs; settings: B725, 48 h
# Outline: (§4)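 Agar MIC in trpRS1-null S. coelicolor B725 carrying the trpRS2 locus (93 nt upstream to 96 nt downstream of the ORF, with or without point mutations) […]. Plates are Difco nutrient agar with indicated indolmycin levels, read for growth after 48 h at 30C.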
# Streptomyces coelicolor [9] = assay: Antimicrobial activity against Streptomyces coelicolor B725 harboring trpRS2 C(-17)A/H48Q locus after 48 hrs; settings: B725, 48 h; outline: as §4
# Streptomyces griseus = assay: Antimicrobial activity against Streptomyces griseus after 48 hrs; outline: as §3
# Streptomyces coelicolor [10] = assay: Ratio of MIC for Streptomyces coelicolor B725 harboring trpRS2 G(-13)T/L9F locus to MIC for Streptomyces coelicolor B725; outline: as §2
# Streptomyces coelicolor [11] = assay: Antimicrobial activity against Streptomyces coelicolor B725 harboring trpRS2 C(-17)A locus after 48 hrs; settings: B725, 48 h; outline: as §4
# Streptomyces avermitilis = assay: Antimicrobial activity against Streptomyces avermitilis harboring trpRS1 homolog after 48 hrs; outline: as §3
# Streptomyces coelicolor [12] = assay: Antimicrobial activity against trpRS1 deficient Streptomyces coelicolor B725 after 48 hrs; settings: B725, 48 h; outline: as §3
# Streptomyces coelicolor [13] = assay: Antimicrobial activity against Streptomyces coelicolor B725 harboring trpRS2 C(-17)A/L9F locus after 48 hrs; settings: B725, 48 h; outline: as §4
# Streptomyces coelicolor [14] = assay: Ratio of MIC for Streptomyces coelicolor B725 harboring trpRS2 G(-13)T/H48Q locus to MIC for Streptomyces coelicolor B725; outline: as §2
# Streptomyces coelicolor [15] = assay: Antimicrobial activity against Streptomyces coelicolor B725 harboring trpRS2 ORF after 48 hrs; settings: B725, 48 h; outline: as §1
# Streptomyces coelicolor [16] = assay: Ratio of MIC for Streptomyces coelicolor B725 harboring trpRS2 C(-17)A locus to MIC for Streptomyces coelicolor B725; outline: as §2
# Streptomyces coelicolor [17] = assay: Antimicrobial activity against Streptomyces coelicolor B725 harboring trpRS2 L9F/Q13K mutant ORF after 48 hrs; settings: B725, 48 h; outline: as §1
# Streptomyces coelicolor [18] = assay: Ratio of MIC for Streptomyces coelicolor B725 harboring trpRS2 L9F/Q13K mutant ORF to MIC for Streptomyces coelicolor B725; outline: as §2
# Streptomyces coelicolor [19] = assay: Ratio of MIC for Streptomyces coelicolor B725 harboring trpRS2 L9F/H48Q mutant ORF to MIC for Streptomyces coelicolor B725; outline: as §2
# Streptomyces coelicolor [20] = assay: Antimicrobial activity against Streptomyces coelicolor B725 harboring trpRS2 locus after 48 hrs; settings: B725, 48 h; outline: as §4
# Streptomyces coelicolor [21] = assay: Antimicrobial activity against Streptomyces coelicolor B725 harboring trpRS2 L9F mutant ORF after 48 hrs; settings: B725, 48 h; outline: as §1
# Streptomyces coelicolor [22] = assay: Antimicrobial activity against Streptomyces coelicolor B725 harboring trpRS2 H48N mutant ORF after 48 hrs; settings: B725, 48 h; outline: as §1
# Streptomyces coelicolor [23] = assay: Antimicrobial activity against Streptomyces coelicolor B725 harboring trpRS2 G(-13)T locus after 48 hrs; settings: B725, 48 h; outline: as §4
# Streptomyces coelicolor [24] = assay: Ratio of MIC for Streptomyces coelicolor B725 harboring trpRS2 L9F mutant ORF to MIC for Streptomyces coelicolor B725; outline: as §2
# Streptomyces coelicolor [25] = assay: Antimicrobial activity against Streptomyces coelicolor B725 harboring trpRS2 Q13K mutant ORF after 48 hrs; settings: B725, 48 h; outline: as §1
# Streptomyces coelicolor [26] = assay: Ratio of MIC for Streptomyces coelicolor B725 overexpressing tryptophanyl-tRNA synthetase gene to MIC for Streptomyces coelicolor B725; outline: as §2
# Streptomyces coelicolor [27] = assay: Antimicrobial activity against Streptomyces coelicolor B725 harboring trpRS2 G(-13)T/L9F locus after 48 hrs; settings: B725, 48 h; outline: as §4
# Streptomyces coelicolor [28] = assay: Ratio of MIC for Streptomyces coelicolor B725 harboring trpRS2 C(-17)A/L9F locus to MIC for Streptomyces coelicolor B725; outline: as §2
# Streptomyces coelicolor [29] = assay: Antimicrobial activity against Streptomyces coelicolor B725 harboring trpRS1 ORF after 48 hrs; settings: B725, 48 h; outline: as §1
# Streptomyces coelicolor [30] = assay: Ratio of MIC for Streptomyces coelicolor B725 harboring trpRS2 locus to MIC for Streptomyces coelicolor B725; outline: as §2
# Streptomyces coelicolor [31] = assay: Ratio of MIC for Streptomyces coelicolor B725 harboring trpRS2 G(-13)T locus to MIC for Streptomyces coelicolor B725; outline: as §2
# Streptomyces coelicolor [32] = assay: Ratio of MIC for Streptomyces coelicolor B725 harboring trpRS2 Q13K mutant ORF to MIC for Streptomyces coelicolor B725; outline: as §2
compound,measurement,setting,value
CNC1=NC(=O)[C@H]([C@H](C)c2c[nH]c3ccccc23)O1 [INDOMYCIN],MIC,Streptomyces coelicolor [1],> 75 µg/mL
same,fold change (FC),Streptomyces coelicolor [2],>300
same,MIC,Streptomyces coelicolor [3],> 150 µg/mL
same,fold change (FC),Streptomyces coelicolor [4],1
same,fold change (FC),Streptomyces coelicolor [5],>300
same,fold change (FC),Streptomyces coelicolor [6],>300
same,MIC,Streptomyces coelicolor [7],> 75 µg/mL
same,MIC,Streptomyces coelicolor [8],> 75 µg/mL
same,MIC,Streptomyces coelicolor [9],> 75 µg/mL
same,MIC,Streptomyces griseus,15 µg/mL
same,fold change (FC),Streptomyces coelicolor [10],48
same,MIC,Streptomyces coelicolor [11],2 µg/mL
same,MIC,Streptomyces avermitilis,5 µg/mL
same,MIC,Streptomyces coelicolor [12],0.25 µg/mL
same,MIC,Streptomyces coelicolor [13],5 µg/mL
same,fold change (FC),Streptomyces coelicolor [14],>300
same,MIC,Streptomyces coelicolor [15],0.25 µg/mL
same,fold change (FC),Streptomyces coelicolor [16],8
same,MIC,Streptomyces coelicolor [17],8 µg/mL
same,fold change (FC),Streptomyces coelicolor [18],32
same,fold change (FC),Streptomyces coelicolor [19],>300
same,MIC,Streptomyces coelicolor [20],0.25 µg/mL
same,MIC,Streptomyces coelicolor [21],5 µg/mL
same,MIC,Streptomyces coelicolor [22],> 75 µg/mL
same,MIC,Streptomyces coelicolor [23],5 µg/mL
same,fold change (FC),Streptomyces coelicolor [24],20
same,MIC,Streptomyces coelicolor [25],3 µg/mL
same,fold change (FC),Streptomyces coelicolor [26],60
same,MIC,Streptomyces coelicolor [27],12 µg/mL
same,fold change (FC),Streptomyces coelicolor [28],20
same,MIC,Streptomyces coelicolor [29],10 µg/mL
same,fold change (FC),Streptomyces coelicolor [30],1
same,fold change (FC),Streptomyces coelicolor [31],20
same,fold change (FC),Streptomyces coelicolor [32],12
